{"source": "paper PMC2886590", "about": "(Journal of molecular biology, 2010)", "biological_target": "MLL PHD3 finger (Homo sapiens, UniProt Q03164)", "sequence (Q03164 1565-1627)": "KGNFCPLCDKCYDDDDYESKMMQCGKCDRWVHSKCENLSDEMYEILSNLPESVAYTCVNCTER", "test": "NMR titration of histone peptides", "type": "binding", "conditions": "0.2 mM 15N-labeled PHD3, 12-mer histone tail peptide, 298K", "how_it_was_run": "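PHD3 finger (residues 1565-1627, wild type or mutant) was expressed as a GST fusion in E. coli BL21(DE3) pLysS grown in 15NH4Cl minimal medium. It was affinity-purified, GST-cleaved, size-exclusion purified and held in 25 mM d11-Tris pH 6.8, 150 mM KCl, 10 mM deuterated DTT and 7% 2H2O. 12-mer histone tail peptides were added stepwise to 0.2 mM protein, and normalized chemical shift changes were tracked in 1H,15N HSQC spectra.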"}
{"substance": "H3K4me3: histone H3 tail peptide trimethylated at lysine 4 (biotinylated residues 1-21; 12-mer for NMR)", "values": [{"measurement": "exchange regime on NMR time scale", "result": "intermediate-to-fast exchange regime"}]}
